Screening results: PubChem BioAssay, several laboratories
Most compounds without a hit are left out; they make up all but 2.2% or so of the library.
PolyA inhibitor: inhibitors of polyadenylation in S. cerevisiae | S. cerevisiae SKY197-pL101 polyadenylation reporter, beta-gal luminescence; efflux-impaired pdr1/pdr3 knockout yeast; score 100 = 6 SD above DMSO | activity score, % at 12 µM | 300,000 tested, 0.02% active | AID 1875;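 active = lowest replicate activity score at least 50, where 100 means six control SD above control mean; inconclusive = lowest score under 50 but half or more replicates reach 50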;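 note: yeast exposed to compound for 9 h at 30 °C; higher score means more reporter readthrough which indicates perturbed polyadenylation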
T cruzi repl: T. cruzi replication inhibition; T. cruzi beta-gal in NIH3T3, luminescence, 90 h; inhibition, % (concentration not given with the values); 300,000 tested, 1.4% active; AID 1885;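 active = mean inhibition across valid replicates above about 55%, limit read from the data; inconclusive = mean below that limit but half or more replicates reach it; inactive = mean below it, under half of replicates reach it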;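 note: signal also drops with host cell toxicity which is not excluded here; higher percent means less beta-gal luminescence so fewer parasites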
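System – NIH/3T3 host cells with β-galactosidase reporter T. cruzi · Doses – single 50 nL compound addition per well in DMSO · Reagent – 5000 T. cruzi trypomastigotes/well · Medium – Low-serum DMEM with 2% FBS · Timing – ≥90 h infection period, 3 h prior cell attachment · Evaluation – parasite load inhibition, % · Technique – GalScreen luminescence, 60 min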
AI-2 QS modul: modulators of Vibrio harveyi AI-2 quorum sensing system; Vibrio harveyi JMH597 AI-2 luminescence/OD600 ratio, 9 h; stronger effect = lower value; strain lacks LuxN and CqsS sensors; 0 = neutral-control median; activity change, % at 7.5 µM; 300,000 tested, 0.4% active; in the data active = activity change below about -75%, passing the limit was not always enough; inconclusive = no clear call, values can overlap the other calls;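 note: luminescence divided by OD600 gain over 9 h not by final OD600 alone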
Efflux pump mplx: inhibitors of Candida antifungal efflux pumps expressed in yeast. S. cerevisiae Candida pump triplex, Nile Red efflux. inhibition, % at 10 µM. 330,000 tested, 0.44% active;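 active = plate passing quality check with inhibition over a set limit, or well fluorescence over plate mean plus 4 SD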;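 note: Nile Red retained in pooled yeast measured as flow cytometry median fluorescence; higher means more Nile Red kept so more efflux inhibition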
HDAC3 inh: blocks human histone deacetylase 3 | O15379 | inhibition, % at 8.3 µM | 320,000 tested, 0.15% active | AID 2718 | recombinant HDAC3, fluorogenic peptide/trypsin coupled, fluorescence; in the data active = inhibition above about 26%, passing the limit was not always enough; inconclusive = no clear call, values can overlap the other calls
Target sequence (O15379 whole entry, looked up): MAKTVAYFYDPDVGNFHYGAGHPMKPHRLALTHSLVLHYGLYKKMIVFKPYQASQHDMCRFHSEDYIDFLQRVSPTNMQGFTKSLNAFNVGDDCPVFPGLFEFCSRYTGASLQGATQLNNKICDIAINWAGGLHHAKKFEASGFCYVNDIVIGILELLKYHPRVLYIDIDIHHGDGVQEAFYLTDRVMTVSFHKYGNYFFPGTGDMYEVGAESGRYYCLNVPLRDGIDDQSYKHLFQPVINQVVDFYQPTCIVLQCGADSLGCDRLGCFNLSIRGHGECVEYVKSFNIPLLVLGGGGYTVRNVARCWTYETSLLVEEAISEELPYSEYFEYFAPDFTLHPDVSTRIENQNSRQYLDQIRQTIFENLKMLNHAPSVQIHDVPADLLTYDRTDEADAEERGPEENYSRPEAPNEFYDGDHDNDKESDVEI
JMH597 growth: retest: blocks Vibrio harveyi JMH597 growth. OD600 absorbance, 9 h; lacks LuxN and CqsS sensors. growth inhibition, % at 7.5 µM. 750 tested, 1% active. AID 2726. shares compounds with AI-2 QS modul;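 active = every replicate shows growth inhibition above 50%; inconclusive = at least half, but not all, replicates pass that cutoff; inactive = fewer than half of replicates pass it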
BB721 lum counter: retest counter-screen: BB721 constitutive quorum sensing luminescence decrease; shares compounds with AI-2 QS modul; Vibrio harveyi BB721 luminescence, 9 h; inhibition, % at 7.5 µM; 750 tested, 95% active; AID 2727;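 active = inhibition above about 80% in every replicate, not just on average, limit read from the data; inconclusive = at least half of replicates past the limit, but not all; inactive = fewer than half of replicates past the limit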
BB721 growth: retest: blocks Vibrio harveyi BB721 growth; shares compounds with AI-2 QS modul; 750 tested, 3% active; AID 2728; OD600 absorbance, 9 h; growth inhibition, % at 7.5 µM;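 active = every replicate shows growth inhibition above 50%; inconclusive = at least half but not all replicates above 50% inhibition; inactive = under half of replicates above 50% inhibition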
AI-2 QS JMH597: Vibrio harveyi AI-2 signaling luminescence modulation – JMH597 strain, confirmation. inhibition, % at 7.5 µM. 750 tested, 97% active. Vibrio harveyi JMH597 AI-2 quorum sensing luminescence, 9 h; luxN and CqsS knockout, AI-2 only. AID 2736. shares compounds with AI-2 QS modul;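 active = every replicate shows more than 75% inhibition of signal versus neutral control wells; inconclusive = half to three quarters of replicates exceed 75% inhibition; inactive = fewer than half of replicates exceed 75% inhibition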
Hits are given with their value; - = inactive; ? = inconclusive; . = not tested or not shown.

SMILES	PolyA inhibitor	T cruzi repl	AI-2 QS modul	Efflux pump mplx	HDAC3 inh	JMH597 growth	BB721 lum counter	BB721 growth	AI-2 QS JMH597
CCc1ccc(CN(C)C(=O)c2cc(COc3cccc4cnccc34)on2)cc1	-	-	-	-	-	.	.	.	.
CNC(=O)c1cn(-c2ccc(Cl)cc2)c(=O)c2ccccc12	-	-	-	-	-	.	.	.	.
O=C(CN1C(=O)NC2(CCOc3ccccc32)C1=O)Nc1ccc(F)c(F)c1F (configuration not stated)	-	-	-79	-	-	-	87	-	91
Cc1c(Br)c(C(=O)NNC(=O)c2ccc(C(C)(C)C)cc2)nn1C	-	-	-88	-	-	-	96	-	97
COc1ccc(S(=O)(=O)Nc2ccc(Nc3ccccc3)cc2)cc1	-	-	-97	-	-	68	100	-	100
Cc1ccc(CNC(=O)/C=C/c2cccs2)cc1	-	-	-96	-	-	-	99	-	99
O=C(CNC(=O)c1cccs1)N/N=C/c1ccc(Cl)cc1	-	-	-87	-	-	-	96	-	96
CSc1ccc(Cl)c(C(=O)Nc2ccc(OCC(N)=O)cc2)c1	-	-	?	-	-	-	-	-	-
O=C(/C=C/c1cccc(Cl)c1)NCc1cccs1	-	-	-83	-	-	-	90	-	91
Cc1cc(N2O[C@H]3C=C[C@@H]2C3)no1	.	.	.	-	.	.	.	.	.
COc1ccc(Oc2cn[nH]c2-c2ccc(O)cc2O)cc1	-	-	-90	-	-	?	97	?	98
COc1ccc([C@@H]2[C@@H]3C(=O)N(C(C)(C)C)C(=O)[C@@H]3[C@]3(Cc4ccc(Cl)cc4)C(=O)N(c4cccc(F)c4)C(=O)N23)cc1	.	.	.	-	-	.	.	.	.
O=C(NCCOc1ccccc1)c1cc2ccccc2o1	-	-	-82	-	-	-	87	-	92
CCN(Cc1ccccc1)S(=O)(=O)c1ccc(C(=O)N(CCCN(C)C)c2nc3cc4c(cc3s2)OCO4)cc1	-	-	-	-	-	.	.	.	.
O=C(Cn1cnc2c(nc3n2CCCCC3)c1=O)Nc1cccc(C(F)(F)F)c1	-	-	-86	-	-	-	95	-	96
CCCNC(=O)c1ccc(N2CCC3(CC2)CC(c2ccccc2)=NO3)c(NC(=O)c2ccccc2)c1	-	-	-	-	-	.	.	.	.
Cc1cccc(CSc2nnc(-c3ccccn3)n2N)c1	-	-	-90	-	-	-	92	-	94
CCC(Oc1ccc(Br)cc1Cl)C(=O)Nc1nnc(C2CC2)s1 (configuration not stated)	-	-	-	-	-	.	.	.	.
CC(=O)c1cccc(NC(=O)CN2C(=O)c3ccccc3C2=O)c1	-	-	-96	-	-	-	99	-	100
Cc1cccc(/C(N)=N/OC(=O)c2cccc3ccccc23)c1	-	-	-85	-	.	-	97	?	98
CN(C)/C=C1\N=C(c2ccccc2)OC1=O	-	-	-	-	-	.	.	.	.
NS(=O)(=O)c1cccc(NC(=O)Cn2nc(C(=O)O)c3ccccc3c2=O)c1	-	-	-	-	-	.	.	.	.
O=[N+]([O-])c1ncccc1OCc1ccc(Cl)c(Cl)c1	-	-	-	-	-	.	.	.	.
CCOC(=O)c1cccc(NC(=S)NCc2ccc(C)cc2)c1	-	.	-85	-	-	-	89	-	91
COc1ccc(S(=O)(=O)Cc2ccc(C(=O)NC3CCCCCC3)o2)cc1	-	-	-	-	-	.	.	.	.
SMILES	PolyA inhibitor	T cruzi repl	AI-2 QS modul	Efflux pump mplx	HDAC3 inh	JMH597 growth	BB721 lum counter	BB721 growth	AI-2 QS JMH597
COc1ccc(C(=O)Cn2nnc(-c3ccccc3F)n2)cc1	-	-	-86	-	-	-	95	-	97
Cc1ccc(-n2ncc(C(=O)Nc3cc(Cl)ccc3Cl)c2C2CCNCC2)cc1	-	-	-	-	-	.	.	.	.
O=C(Oc1ccc2c(=O)c(Oc3ccc4ccccc4c3)coc2c1)c1cccnc1	-	-	-89	-	-	-	97	?	97
Cc1ccc(CN(C)C(=O)c2ccccc2NC(=O)c2ccccc2)o1	.	.	.	-	.	.	.	.	.
COc1ccc(C(CC(=O)c2ccc(O)cc2)S(=O)(=O)c2ccc(C)cc2)cc1 (configuration not stated)	-	-	-91	-	-	-	96	-	97
O=C(Cc1ccc(Cl)cc1)N/N=C/c1cccs1	-	-	?	-	-	-	89	-	90
C[C@@]12CC(=O)NC1N(C(=O)c1ccccc1)C(c1ccccc1OC(=O)c1ccccc1)C2 (some centres not stated)	-	-	-	-	-	.	.	.	.
O=C(NCc1ccc(F)cc1)Nc1ccc(Cl)cc1	-	-	?	-	-	.	.	.	.
c1ccc2c(c1)oc1c(NCc3ccc4c(c3)OCO4)ncnc12	-	-	-88	-	-	-	93	-	97
Cc1cc(C(=O)NNC(=O)c2ccc(S(=O)(=O)N(C)C)cc2)c(C)o1	-	-	-84	-	-	-	88	-	93
COC(=O)[C@H](CC(C)C)N(Cc1ccccc1)S(=O)(=O)N(Cc1ccccc1)[C@@H](CC(C)C)C(=O)OC	.	.	.	-	-	.	.	.	.
COc1ccc(C)cc1Nc1n[n+](-c2ccccc2)c(-c2c(Cl)cccc2Cl)s1	-	-	-	-	-	.	.	.	.
COc1ccccc1C(=O)C1CCCN(C(=O)c2ccco2)C1 (configuration not stated)	-	-	-	-	-	.	.	.	.
CC1(c2ccccc2)NC(=O)N(CC(=O)NCCC2=CCCCC2)C1=O (configuration not stated)	-	-	-90	-	-	-	91	-	95
Cn1cc(S(=O)(=O)Nc2ccc(F)c(Cl)c2)c(=O)n(C)c1=O	-	-	-	-	-	.	.	.	.
C[C@H]1C=C(C(=O)NC2CC2)O[C@@H](OCc2ccc(CO)cc2)C1	-	-	-	-	-	.	.	.	.
O=C(O)c1ccc(NCc2cccc(Br)c2)cc1	-	-	-91	-	-	-	98	?	98
O=S(=O)(c1ccc(Br)s1)n1cccn1	-	-	-91	-	-	-	98	-	100
COc1ccc(OCC(=O)Nc2ccc(S(=O)(=O)Nc3cc(C)on3)cc2)cc1	-	-	-84	-	.	-	91	-	92
Cn1c(SCC(=O)NC(=O)Cc2ccccc2)nnc1-c1ccc(F)cc1	.	.	.	-	-	.	.	.	.
Cc1nc2ccccc2cc1OCc1ccccc1	-	-	-81	-	-	-	93	?	96
Cc1cccc(-c2nnc3n2N=C(c2ccccc2)CS3)c1	-	-	-	-	-	.	.	.	.
COc1ccc(N(CC(=O)NCc2ccccc2OC)S(=O)(=O)c2ccc(C)cc2)cc1Cl	-	-	-	-	-	.	.	.	.
O=C(Nc1ccc(Oc2ccccc2)cc1)C1CC1	-	-	-87	-	-	-	98	59	96
O=C(NCc1cccc2ccccc12)c1cccs1	.	.	.	-	-	.	.	.	.
